In ChEMBL document CHEMBL4257550, “Novel hybrids derived from aspirin and chalcones potently suppress colorectal cancer in vitro and in vivo” (Medchemcomm, 2018):
Calls of active or inactive are those of the source. The rule behind the calls is not given here.

Assays:
HCT-8 [1] = assay: Antiproliferative activity against human HCT8 cells after 72 hrs by MTT assay; format: functional, cell-based; settings: HCT-8, 72 h
Procedure, shortened: (§1)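 HCT-8, DLD-1 and CCD841 cells seeded in 96-well plates, exposed to vehicle or compound for 72 h. MTT (5 mg/mL in PBS) added for a further 4 h, formazan dissolved in DMSO, absorbance read at 570 nm. IC50 taken as the concentration inhibiting 50% of proliferation; mean ± SD of three independent experiments.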

DLD-1 [2] = assay: Antiproliferative activity against human DLD1 cells after 72 hrs by MTT assay; format: functional, cell-based; settings: DLD-1, 72 h; procedure, shortened: as §1
HCT-8 [3] = assay: Antiproliferative activity against human HCT8 cells after 72 hrs in presence of ASA by MTT assay; format: functional, cell-based; settings: HCT-8, 72 h; procedure, shortened: as §1
DLD-1 [4] = assay: Antiproliferative activity against human DLD1 cells after 72 hrs in presence of ASA by MTT assay; format: functional, cell-based; settings: DLD-1, 72 h; procedure, shortened: as §1
HCT-8 [5] = assay: Antiproliferative activity against human HCT8 cells at 10 uM after 72 hrs by MTT assay relative to control; format: functional
Procedure, shortened: (§2)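 Cells treated with or without compound at 10 μM for 72 h, proliferation measured by MTT (4 h, formazan in DMSO, 570 nm). Inhibition (%) relative to untreated cells; mean ± SD of three independent experiments.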

DLD-1 [6] = assay: Antiproliferative activity against human DLD1 cells at 10 uM after 72 hrs by MTT assay relative to control; format: functional; procedure, shortened: as §2
HCT-8 [7] = assay: Induction of apoptosis in human HCT8 cells assessed as early apoptotic cells at 5 uM after 24 hrs by Annexin V-FITC/propidium iodide staining based flow cytometry (reference value: 0.25%); format: functional
HCT-8 [8] = assay: Antitumor activity against human HCT8 cells xenografted in BALB/c mouse assessed as reduction in tumor weight at 60 mg/kg, ip administered daily for 32 days measured every 4 days during compound dosing relative to control; format: functional; design: scale not given: the % may be the effect or the level left
Procedure, shortened: (§3)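 Male BALB/c nude mice (5–6 weeks, 18–20 g) inoculated s.c. with 1 × 10^7 HCT-8 cells. At tumours of 180–200 mm³, mice randomized and dosed i.p. daily for 32 days with 60 mg/kg or an equal volume of Tween 80/PBS (5:95) vehicle. Caliper length and width every 4 days, TV = width² × length/2. Tumour weight and body weight also recorded; n = 6 per group, mean ± SD.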

HCT-8 [9] = assay: Induction of reactive oxygen species generation in human HCT8 cells at 2.5 to 10 uM after 24 hrs by DCFH-DA staining based flow cytometry; format: functional, cell-based
Procedure, shortened: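 HCT-8 cells exposed to 0, 2.5, 5 or 10 μM for 24 h, loaded with 10 μM DCFH-DA at 37 °C for 20 min, washed three times in PBS. Intracellular ROS as DCF fluorescence by flow cytometry, Ex/Em 488/530 nm.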

HCT-8 [10] = assay: Induction of apoptosis in human HCT8 cells assessed as late apoptotic cells at 10 uM after 24 hrs by Annexin V-FITC/propidium iodide staining based flow cytometry (reference value: 2.4%); format: functional
HCT-8 [11] = assay: Cell cycle arrest in human HCT8 cells assessed as accumulation at S phase at 2.5 uM after 24 hrs by propidium iodide staining based flow cytometry (reference value: 36.19%); format: functional
HCT-8 [12] = assay: Induction of apoptosis in human HCT8 cells assessed as late apoptotic cells at 2.5 uM after 24 hrs by Annexin V-FITC/propidium iodide staining based flow cytometry (reference value: 2.4%); format: functional
HCT-8 [13] = assay: Cell cycle arrest in human HCT8 cells assessed as accumulation at G2 phase at 5 uM after 24 hrs by propidium iodide staining based flow cytometry (reference value: 23.77%); format: functional
[14] = Selectivity index, ratio of IC50 for human CCD-841 cells to IC50 for HCT8 human cells; format: toxicity; settings: CCD-841 cells versus HCT8 cells, read-out: Ratio IC50
Procedure, shortened: (§4)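 Ratio of the CCD841 MTT IC50 to the HCT-8 or DLD-1 IC50, each IC50 from a 72 h MTT assay (570 nm), mean of three independent experiments.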

HCT-8 [15] = assay: Cell cycle arrest in human HCT8 cells assessed as accumulation at G2 phase at 2.5 uM after 24 hrs by propidium iodide staining based flow cytometry (reference value: 23.77%); format: functional
HCT-8 [16] = assay: Induction of apoptosis in human HCT8 cells assessed as early apoptotic cells at 10 uM after 24 hrs by Annexin V-FITC/propidium iodide staining based flow cytometry (reference value: 0.25%); format: functional
HCT-8 [17] = assay: Induction of apoptosis in human HCT8 cells assessed as increase in cleaved PARP expression after 24 hrs by Western blotting analysis; format: functional, cell-based
Procedure, shortened: (§5)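 HCT-8 cells (1 × 10^6/well, six-well plates) left overnight, then given 0.1% DMSO or compound (0, 2.5, 5, 10 μM) for 24 h. Lysed 30 min at 4 °C, cleared at 15000 rpm, protein by BCA. 20 μg per lane on 7.5% SDS-PAGE, moved to PVDF, blocked in 5% milk/TBS-0.05% Tween 20. Probed for caspase 3, cleaved caspase 3, PARP, cleaved PARP and GAPDH; ECL detection.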

HCT-8 [18] = assay: Induction of apoptosis in human HCT8 cells assessed as increase in cleaved caspase3 expression after 24 hrs by Western blotting analysis; format: functional, cell-based; procedure, shortened: as §5
HCT-8 [19] = assay: Cell cycle arrest in human HCT8 cells assessed as accumulation at G1 phase at 5 uM after 24 hrs by propidium iodide staining based flow cytometry (reference value: 48.08%); format: functional
HCT-8 [20] = assay: Cell cycle arrest in human HCT8 cells assessed as accumulation at G1 phase at 2.5 uM after 24 hrs by propidium iodide staining based flow cytometry (reference value: 48.08%); format: functional
HCT-8 [21] = assay: Cell cycle arrest in human HCT8 cells assessed as accumulation at S phase at 10 uM after 24 hrs by propidium iodide staining based flow cytometry (reference value: 36.19%); format: functional
HCT-8 [22] = assay: Induction of apoptosis in human HCT8 cells assessed as early apoptotic cells at 2.5 uM after 24 hrs by Annexin V-FITC/propidium iodide staining based flow cytometry (reference value: 0.25%); format: functional
Mus musculus = assay: Toxicity in BALB/c mouse xenografted with human HCT8 cells assessed as change in body weight at 60 mg/kg, ip administered daily for 32 days; format: organism-based; settings: in vivo, 768 h; procedure, shortened: as §3
[23] = Selectivity index, ratio of IC50 for human CCD-841 cells to IC50 for DLD1 human cells; format: toxicity; settings: CCD-841 cells versus DLD1 cells; procedure, shortened: as §4
HCT-8 [24] = assay: Cell cycle arrest in human HCT8 cells assessed as accumulation at G1 phase at 10 uM after 24 hrs by propidium iodide staining based flow cytometry (reference value: 48.08%); format: functional
HCT-8 [25] = assay: Cell cycle arrest in human HCT8 cells assessed as accumulation at S phase at 5 uM after 24 hrs by propidium iodide staining based flow cytometry (reference value: 36.19%); format: functional
HCT-8 [26] = assay: Induction of apoptosis in human HCT8 cells assessed as late apoptotic cells at 5 uM after 24 hrs by Annexin V-FITC/propidium iodide staining based flow cytometry (reference value: 2.4%); format: functional
HCT-8 [27] = assay: Cell cycle arrest in human HCT8 cells assessed as accumulation at G0/G1 phase after 24 hrs by propidium iodide staining based flow cytometry; format: functional
[28] = Cytotoxicity against human CCD-841 cells after 72 hrs by MTT assay; format: cell-based; settings: CCD-841, 72 h; procedure, shortened: as §1
HCT-8 [29] = assay: Cell cycle arrest in human HCT8 cells assessed as accumulation at G2 phase at 10 uM after 24 hrs by propidium iodide staining based flow cytometry (reference value: 23.77%); format: functional
HCT-8 [30] = assay: Antitumor activity against human HCT8 cells xenografted in BALB/c mouse assessed as reduction in tumor volume at 60 mg/kg, ip administered daily for 32 days measured every 4 days during compound dosing; format: functional, organism-based; procedure, shortened: as §3
HCT-8 [31] = assay: Induction of apoptosis in human HCT8 cells after 24 hrs by Annexin V-FITC/propidium iodide staining based flow cytometry; format: functional, cell-based

**Q.** Which IC50 (HCT-8 [1]) does the source give for `CC(=O)Oc1ccccc1C(=O)O` [ASPIRIN] here?
**A.** Its IC50 is greater than 100 µM.

**Q.** What about the IC50 (DLD-1 [2]) of the same compound?
**A.** The IC50 was greater than 100 µM.

**Q.** What does the source list for `O=C(/C=C/c1cc(F)ccc1O)c1ccc(Cl)cc1`?
**A.** IC50 (HCT-8 [3]): 9.3 µM; IC50 (HCT-8 [1]): 25.6 µM; IC50 (DLD-1 [4]): 8 µM; IC50 (DLD-1 [2]): 13.2 µM

**Q.** Which Activity (HCT-8 [5]) does the source give for `CC(=O)Oc1ccccc1C(=O)Oc1ccccc1/C=C/C(=O)c1ccc([N+](=O)[O-])cc1` here?
**A.** The Activity was greater than 50%.

**Q.** And the Activity (DLD-1 [6])?
**A.** Its Activity is greater than 50%.

**Q.** Which Activity (HCT-8 [5]) does the source give for `CC(=O)Oc1ccccc1C(=O)Oc1ccccc1/C=C/C(=O)c1ccc(Cl)cc1` here?
**A.** The Activity was greater than 50%.

**Q.** And the Activity (DLD-1 [6])?
**A.** Its Activity is greater than 50%.

**Q.** With `CC(=O)Oc1ccccc1C(=O)Oc1ccccc1/C=C/C(=O)c1ccc(C)cc1` as the compound, how does the Activity (HCT-8 [5]) read?
**A.** The Activity was “Active”.

**Q.** What about the Activity (DLD-1 [6]) of the same compound?
**A.** Its Activity is “Active”.

**Q.** Which results are given for `COc1ccc(OC(=O)c2ccccc2OC(C)=O)c(/C=C/C(=O)c2ccc(Cl)cc2)c1`?
**A.** Activity (HCT-8 [7]): 14.22%; Activity (HCT-8 [8]): 42%; Activity (HCT-8 [9]): Active; Activity (HCT-8 [10]): 37.01%; Activity (HCT-8 [5]): >50%; Activity (HCT-8 [11]): 34.16%; Activity (HCT-8 [12]): 6.41%; IC50 (HCT-8 [1]): 2.4 µM; Activity (HCT-8 [13]): 10.82%; selectivity ratio [14]: 8; Activity (HCT-8 [15]): 17.76%; Activity (HCT-8 [16]): 21.46%; Activity (HCT-8 [17]): Dose-dependent effect; Activity (HCT-8 [18]): Dose-dependent effect; IC50 (DLD-1 [2]): 2.7 µM; Activity (HCT-8 [19]): 51.03%; Activity (HCT-8 [20]): 48.08%; Activity (HCT-8 [21]): 34.77%; Activity (DLD-1 [6]): >50%; Activity (HCT-8 [22]): 9.7%; Activity (Mus musculus): Non-Toxic; selectivity ratio [23]: 7.2; Activity (HCT-8 [24]): 56.46%; Activity (HCT-8 [25]): 38.16%; Activity (HCT-8 [26]): 13.49%; Activity (HCT-8 [27]): Dose-dependent effect; IC50 [28]: 19.4 µM; Activity (HCT-8 [29]): 8.77%; Activity (HCT-8 [30]): Active; Activity (HCT-8 [31]): Dose-dependent effect

**Q.** What does the source list for `CC(=O)Oc1ccccc1C(=O)Oc1ccc(F)cc1/C=C/C(=O)c1ccc(Cl)cc1`?
**A.** Activity (HCT-8 [5]): >50%; IC50 (HCT-8 [1]): 2.7 µM; IC50 (DLD-1 [2]): 3.5 µM; Activity (DLD-1 [6]): >50%

**Q.** Which IC50 [28] does the source give for `O=c1[nH]cc(F)c(=O)[nH]1` [FLUOROURACIL] here?
**A.** Its IC50 is 35.7 µM.
